Data reported in ChEMBL document CHEMBL1137748, “Design, synthesis and characterization of novel 2-(2,4-disubstituted-thiazole-5-yl)-3-aryl-3H-quinazoline-4-one derivatives as inhibitors of NF-kappaB and AP-1 mediated transcription activation and as potential anti-inflammatory agents” (Eur J Med Chem, 2009).
pIC50: −log10 of the molar value.

Columns and labels:
[1] = system: HEK293; test: Inhibition of NF-kappaB expressed in HEK293 cells assessed as inhibition of TNF-alpha-induced transcriptional activation at 10 uM treated 24 hrs before TNFalpha challenge measured after 20 to 24 hrs by luciferase assay relative to control; assay type: cell-based
Procedure, shortened: (§1)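 HEK/NF-κB cells stably carrying an NF-κB response element driving luciferase. Plated at 5×10^4 cells/well and held 24 h at 37 °C, 5% CO2. Compounds in 0.1% DMSO were added to replicate wells for 24 h, then TNF-α was added and cells were incubated 20–24 h. Bright-Glo lysis/substrate was added and luminescence read. The replicate mean was normalized to the maximal control.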

[2] = biological target: Transcription factor Jun (Homo sapiens) (UniProt P05412); test: Inhibition of AP1 expressed in HEK293 cells assessed as inhibition of PMA-induced transcriptional activation at 10 uM treated 24 hrs before PMA challenge measured after 20 to 24 hrs by luciferase assay relative to control
Chain of Transcription factor Jun (Homo sapiens) (P05412 whole entry): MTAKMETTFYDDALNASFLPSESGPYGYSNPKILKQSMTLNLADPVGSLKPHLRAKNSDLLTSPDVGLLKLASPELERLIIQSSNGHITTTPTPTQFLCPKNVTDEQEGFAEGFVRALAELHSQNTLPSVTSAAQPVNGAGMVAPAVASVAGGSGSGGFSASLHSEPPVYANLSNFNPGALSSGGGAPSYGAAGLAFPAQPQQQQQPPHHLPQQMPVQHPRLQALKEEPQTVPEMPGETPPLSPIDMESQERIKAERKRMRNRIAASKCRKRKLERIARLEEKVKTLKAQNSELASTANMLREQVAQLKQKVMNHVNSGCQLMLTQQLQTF

[3] = system: Rattus norvegicus; test: Antiinflammatory activity in Sprague-Dawley rat assessed as protection against carrageenan-induced paw edema at 50 mg/kg, po administered 1 hr before carrageenan challenge measured after 3 hrs relative to control; assay type: functional
Procedure, shortened: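 Sprague-Dawley rats of either sex, 150–250 g, fasted 18 h, n = 4 per group, each group run against a vehicle control. Dosed orally at 50 mg/kg in freshly made 0.2% agar suspension. One hour later, 0.1 ml of 1% carrageenan in saline was injected subplantar into the right hind paw. Paw volume was read by plethysmometer at 3 h. % protection = (control − test)/control × 100.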

[4] = Inhibition of NF-kappaB expressed in HEK293 cells assessed as inhibition of TNF-alpha-induced transcriptional activation treated 24 hrs before TNFalpha challenge measured after 20 to 24 hrs by luciferase assay; assay type: cell-based; procedure, shortened: as §1

Structure (SMILES)	inhibition [2] [%]	inhibition [1] [%]	Activity [3] [%]	pIC50 [4]
CC(=O)c1ccc(-n2c(-c3sc(Nc4ccc(Cl)cc4)nc3-c3ccccc3)nc3ccccc3c2=O)cc1	31	0	23	
CC(=O)c1ccc(-n2c(-c3sc(Nc4ccc(Cl)cc4)nc3C)nc3ccccc3c2=O)cc1	2	0	13	
COc1ccccc1-n1c(-c2sc(Nc3ccc(Cl)cc3)nc2C)nc2ccccc2c1=O			27	
CNc1nc(C)c(-c2nc3ccccc3c(=O)n2-c2cccc(C)c2)s1	20	10		
CNc1nc(C)c(-c2nc3ccccc3c(=O)n2-c2ccc(C(C)=O)cc2)s1	0	71	42	5.26
COc1ccc(-n2c(-c3sc(Nc4ccc(Cl)cc4)nc3C)nc3ccccc3c2=O)cc1	0	0	5	
CC(=O)c1ccc(-n2c(-c3sc(Nc4ccc(Cl)cc4)nc3N)nc3ccccc3c2=O)cc1	2	12	53	
CNc1nc(C)c(-c2nc3ccccc3c(=O)n2-c2ccccc2C)s1	67	16	35	
CNc1nc(C)c(-c2nc3ccccc3c(=O)n2-c2ccc(Cl)cc2)s1	82	93	71	5.48
Cc1ccc(Nc2nc(-c3ccccc3)c(-c3nc4ccccc4c(=O)n3-c3ccc(Cl)cc3)s2)cc1	0	0		
Cc1ccccc1-n1c(-c2sc(Nc3ccc(Cl)cc3)nc2C)nc2ccccc2c1=O			45	
Nc1nc(Nc2ccc(Cl)cc2)sc1-c1nc2ccccc2c(=O)n1-c1ccc(Cl)cc1	0	0	37	
O=c1c2ccccc2nc(-c2sc(Nc3ccc(Cl)cc3)nc2-c2ccccc2)n1-c1ccccc1Cl	0	24	61	
Cc1ccccc1-n1c(-c2sc(Nc3ccc(Cl)cc3)nc2-c2ccccc2)nc2ccccc2c1=O	32	27	51	
CNc1nc(-c2ccccc2)c(-c2nc3ccccc3c(=O)n2-c2ccc(C(C)=O)cc2)s1	15	4		

Now from value to molecule, other results behind:

inhibition [2] [%]	Structure (SMILES)	inhibition [1] [%]	Activity [3] [%]	pIC50 [4]
39	Cc1cccc(-n2c(-c3sc(Nc4ccc(Cl)cc4)nc3C)nc3ccccc3c2=O)c1	2		
7	CC(=O)c1ccc(-n2c(-c3sc(Nc4ccccc4)nc3C)nc3ccccc3c2=O)cc1	15		
60	Cc1ccccc1-n1c(-c2sc(Nc3ccccc3)nc2C)nc2ccccc2c1=O	21	42	
16	Cc1nc(Nc2ccccc2)sc1-c1nc2ccccc2c(=O)n1-c1ccccc1	25	12	
9	Cc1nc(Nc2ccccc2)sc1-c1nc2ccccc2c(=O)n1-c1ccc(Cl)cc1	79	72	5.26
21	Cc1nc(Nc2ccc(Cl)cc2)sc1-c1nc2ccccc2c(=O)n1-c1ccccc1Cl	60	58	
27	O=c1c2ccccc2nc(-c2sc(Nc3ccc(Cl)cc3)nc2-c2ccccc2)n1-c1ccccc1	0		
84	Cc1nc(Nc2ccc(Cl)cc2)sc1-c1nc2ccccc2c(=O)n1-c1ccc(Cl)cc1	96	38	5.48
0	Cc1nc(Nc2ccc(Cl)cc2)sc1-c1nc2ccccc2c(=O)n1-c1ccccc1	0	4	
2	Cc1ccc(-n2c(-c3sc(Nc4ccc(Cl)cc4)nc3C)nc3ccccc3c2=O)cc1	12	37	
21	Cc1nc(Nc2ccccc2)sc1-c1nc2ccccc2c(=O)n1-c1ccccc1Cl	6		
